Source: PubChem
A selection: hits, their analogues and other compounds. The true share with any hit is near 2.2%.
PKD1 kinase inh: inhibitors of human PKD1 kinase. Q15139. inhibition, % (concentration not given with the values). hit rate 0.056% among 200,000. PKD1 kinase fluorescence polarization assay; in the data active means inhibition above about 50%
Target sequence (Q15139 whole entry, looked up): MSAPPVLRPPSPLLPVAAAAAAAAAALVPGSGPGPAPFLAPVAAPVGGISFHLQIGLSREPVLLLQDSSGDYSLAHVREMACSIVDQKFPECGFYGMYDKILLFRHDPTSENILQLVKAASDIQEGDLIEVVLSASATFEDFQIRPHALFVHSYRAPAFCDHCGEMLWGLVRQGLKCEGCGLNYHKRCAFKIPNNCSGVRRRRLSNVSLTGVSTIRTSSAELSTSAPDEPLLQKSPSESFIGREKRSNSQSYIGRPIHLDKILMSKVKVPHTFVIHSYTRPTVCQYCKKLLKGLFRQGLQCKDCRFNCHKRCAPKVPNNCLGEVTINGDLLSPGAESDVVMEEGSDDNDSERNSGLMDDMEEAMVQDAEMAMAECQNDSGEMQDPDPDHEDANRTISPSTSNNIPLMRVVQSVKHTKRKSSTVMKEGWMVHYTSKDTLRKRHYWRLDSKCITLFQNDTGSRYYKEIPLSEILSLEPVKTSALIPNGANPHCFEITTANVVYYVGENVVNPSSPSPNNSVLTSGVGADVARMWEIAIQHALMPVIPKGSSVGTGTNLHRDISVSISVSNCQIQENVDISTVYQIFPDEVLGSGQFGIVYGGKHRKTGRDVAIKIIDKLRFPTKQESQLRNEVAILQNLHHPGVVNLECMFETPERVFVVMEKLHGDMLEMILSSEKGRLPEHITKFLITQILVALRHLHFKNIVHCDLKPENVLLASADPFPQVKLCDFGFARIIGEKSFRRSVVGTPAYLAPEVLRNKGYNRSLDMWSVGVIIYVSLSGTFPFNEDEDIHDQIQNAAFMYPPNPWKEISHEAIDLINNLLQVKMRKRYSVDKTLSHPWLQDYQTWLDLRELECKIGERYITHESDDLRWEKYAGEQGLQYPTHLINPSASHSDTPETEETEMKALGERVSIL
FLuc act counter: firefly luciferase counter-screen for stimulation assays; ATPlite luciferase biochemical, luminescence, 10 min; 0 = ATP-free wells, 1 = DMSO control; P08659; 200,000 tested, under 10 active; AID 1027; activation factor at 10 µM;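 active means luciferase activation factor, scaled between plate controls, of at least 2 with compound at 10 µM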
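System: Luciferase/luciferin detection reagent, cell-free biochemical luciferase assay | Medium: PBS buffer for ATP | Dosing: Test compounds dosed from 2 mM stocks in 100% DMSO | Timing: 10 min at ambient temperature | Signal: Luminescence measurement of luciferase light output | Evaluation: Luciferase activation, seen as luminescence increase over controls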
Wee1 stabilizer: human Wee1 degradation inhibition, primary screen; hit rate 1.2% among 220,000; HeLa Luc-Wee1K328M stability, luciferase luminescence; 100% = proteasome inhibitor MG132 effect; P30291; reporter increase, % at 5 µM;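 active means activation above the mean of all tested compounds plus 3 SD, set per screening run, cut at about 8.8% in these data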;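 further: cells exposed to compound for 20 h before luminescence read; 0% = DMSO alone and 100% = MG132 at 30 µM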
TRAIL sens C8: caspase-8 TRAIL sensitization; NB7+C8 cells + TRAIL, ATPlite viability luminescence; inhibition (viability loss, TRAIL sensitization), % at 10 µM; hit rate 1% among 360,000;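 active means compounds causing at least 50% loss of cell viability in the single-dose screen, relative to plate controls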
FLuc inhib CS: counter-screen for luciferase assay inhibitors: firefly luciferase inhibition | ATPLite firefly luciferase biochemical luminescence, 10 min | AID 1006 | P08659 | hit rate 1.5% among 200,000 | inhibition, % at 10 µM;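 active means inhibition above about 50% when tested at 10 µM, limit read from the data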
PPC-1+TRAIL kill: kills PPC-1 cancer cells in the presence of TRAIL; hit rate 0.41% among 220,000; PPC-1 cells + TRAIL, ATPLite viability luminescence; cell killing (% activity), % at 4 µM or 5 µM;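 active means cell killing above 50% in the first pass at 4 µM, then a duplicate retest at 5 µM averaging 50% or more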;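 further: plate controls were cells with TRAIL plus DMSO for no effect and medium-only wells lacking cells for full effect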
Wee1 stab conf: human Wee1 degradation inhibition, confirmation | shares compounds with Wee1 stabilizer | HeLa Luc-Wee1K328M degradation, luminescence; vehicle 0%, proteasome-blocked wells 100% | activation, % at 5 µM | hit rate 4% among 1,100 | AID 1410; in the data active means activation above about 8.9%
An asterisk follows results filed as active; x = no result shown.

SMILES	PKD1 kinase inh	FLuc act counter	Wee1 stabilizer	TRAIL sens C8	FLuc inhib CS	PPC-1+TRAIL kill	Wee1 stab conf
N#Cc1cnc2cc(-c3ccccc3)nn2c1N	x	x	-1	-34	x	13	x
Cc1ccc(N(CC(=O)N/N=C/c2cc(C)n(-c3ccccc3C)c2C)S(C)(=O)=O)cc1	-7	1	12*	-15	-1	-13	-1
CC[C@@]1(c2ccccc2OC)ON(c2ccccc2C(F)(F)F)C1=O	x	x	x	21	x	x	x
CN(C)c1ccc(/C=C/c2nnnn2-c2ccccc2)cc1	-2	0.9	12*	4	10	8	4
CCc1cccc(CC)c1N(COC)C(=O)Cn1ccccc1=N	-6	1	13*	-3	-4	-3	-2
COc1ccc(CN(C)c2nc(-c3cccnc3)nc3ccccc23)cc1OC	-5	1	-1	x	3	0	x
Cc1ccc(C(=O)N/C(=C\c2ccco2)C(=O)NCCN2CCOCC2)cc1C	x	x	x	3	x	x	x
Cc1cccc(C(=O)O/N=C(\N)c2ccc(Br)cc2)c1	-3	0.8	-1	35	25	1	x
COc1cc(CNc2ccc(N3CCN(C(C)=O)CC3)cc2)ccc1OCc1ccc(F)cc1	-4	1	12*	43	0	10	3
O=C(Nc1nc(-c2ccco2)cs1)c1ccccc1	-9	0.8	-1	11	17	-1	x
CCOC(=O)CSc1nnc(CNC(=O)c2ccccc2OC)n1-c1ccc(OC)cc1	-12	1	12*	-2	-2	21	-4
Cc1ccc(C#N)c(SCc2ccccc2F)n1	x	x	11*	11	x	-7	3
Cc1cc(O)c2/c(=N\N)c(-c3csc(C)n3)coc2c1	x	x	2	17	x	-1	x
CC(C)CC(=O)NC(c1ccccc1Cl)c1c(O)ccc2ccccc12 (stereo not given)	2	1	21*	-1	1	8	2
CC(C)CN(C(=O)COC(=O)c1nc(Cl)ccc1Cl)C1CCS(=O)(=O)C1 (stereo not given)	1	1.1	-4	-2	-7	10	x
COCCCNC(=O)CCCn1c(=O)c2ccccc2n(Cc2cccc([N+](=O)[O-])c2)c1=O	-5	1	-3	-7	-4	7	x
CCCS(=O)(=O)Nc1ccc(N2CCCCC2)c(S(=O)(=O)Nc2ccccc2OC)c1	x	x	x	5	x	x	x
COc1ccc2nccnc2c1[N+](=O)[O-]	x	x	4	15	x	8	x
CCOC(=O)N1CCN(C(=O)c2cc3c(s2)-c2ccccc2OC3)CC1	-6	1	-1	-9	-2	-1	x
Cc1ccc(N2C(=O)N(CC(=O)Nc3ccc(C)c(C)c3[N+](=O)[O-])C(=O)C2C)cc1 (stereo not given)	0	1	5	5	-5	11	x
COc1cc(/C=N/NC(=O)c2ccc(O)cc2)ccc1OCC(=O)N1CC(C)OC(C)C1 (stereo not given)	x	x	0	-2	x	21	x
CCOC(=O)C1CCN(C(=O)c2cccc(S(=O)(=O)N3CCCc4ccccc43)c2)CC1	x	x	x	11	x	x	x
C[C@H](CO)N1C[C@H](C)[C@@H](CN(C)C(=O)NC2CCCCC2)Oc2c(NS(=O)(=O)c3ccc(F)cc3)cccc2C1=O	x	x	x	-10	x	x	x
CC(C)Cn1c(N)c(C(=O)COC(=O)c2ccc([N+](=O)[O-])o2)c(=O)n(C)c1=O	4	1	16*	4	-4	14	3
CCN(CC)C(=O)c1c(-c2ccccc2)oc2ccc(OC)cc12	-12	1.1	17*	-4	-9	17	0
SMILES	PKD1 kinase inh	FLuc act counter	Wee1 stabilizer	TRAIL sens C8	FLuc inhib CS	PPC-1+TRAIL kill	Wee1 stab conf
CCOc1cc(-c2nc(-c3ccccc3OC)no2)cc(OCC)c1OCC	-4	1.1	14*	17	-8	15	0
O=C(c1ccco1)N1CCN(C(=O)c2ccccc2OCc2ccccc2)CC1	x	x	x	5	x	x	x
N/C(=N\OC(=O)CCC1CCCC1)c1ccncc1	-4	0.7	-3	-4	30	23	x
CCN(CC(=O)NCc1cccs1)C(=O)c1ccc(S(=O)(=O)N(CC)c2ccccc2)cc1	x	x	x	4	x	x	x
O=C(NC1CCCCC1)c1cc(Cl)ccc1[N+](=O)[O-]	4	1.1	16*	0	-10	-7	0
CSc1ccc(Cn2c(C)c(C(=O)NCCC#N)sc2=O)cc1	x	x	x	0	x	x	x
Cc1sc(NC(=O)C2CCCCC2C(=O)O)c(C(N)=O)c1-c1ccc(C(C)(C)C)cc1 (stereo not given)	-3	1.1	-1	-1	-8	10	x
NC(=O)[C@@H]1CCCN1Cc1nc(-c2cccs2)no1	-3	1	11*	5	-4	4	-1
CC(=O)Nc1cccc(-c2csc(Nc3ncccn3)n2)c1	1	0.6	13*	x	40	40	5
COc1ccc(C(c2nnnn2C2CCCC2)N2CCC(C)CC2)c(OC)c1 (stereo not given)	3	1	41*	-2	-3	13	-1
O=S(=O)(Nc1nc2ccccc2nc1Nc1ccc2c(c1)OCO2)c1ccccc1	-2	1.1	14*	4	-6	13	-1
Cn1ccnc1SCC(=O)Nc1nc2ccccc2s1	-9	1	14*	-2	1	21	5
Cc1ccc(O)c(-c2cc3ccccc3[nH]2)c1	-8	1	11*	3	0	-20	0
O=C(O)COc1ccccc1/C=N/NC(=O)CN1CCN(Cc2ccc(Cl)cc2)CC1	x	x	25*	13	x	-28	2
Cc1cccc2nc(CSc3ccccc3N)cn12	-14	x	3	16	x	x	x
O=C(NCc1ccccc1)C1C(c2ccc3c(c2)OCO3)=Nc2ccccc2N1C(=O)c1cccc2ccccc12 (stereo not given)	x	x	x	-7	x	x	x
COc1ccc(NC(=O)CCN2C(=O)C3C4CCC(C4)C3C2=O)cc1 (stereo not given)	-4	1	12*	4	0	33	3
CN1/C(=C\C(=O)COC(=O)CNC(=O)c2ccccc2F)C(C)(C)c2ccccc21	-2	1.1	23*	-4	-11	11	-1
Cc1nc(Nc2ccccc2Cl)sc1C(=O)Nc1ccccc1	-7	1	17*	20	3	-9	2
O=C(OCC(=O)c1ccccc1Cl)c1cnccn1	9	0.9	12*	10	6	7	-6
Cn1cccc1/C=C1\SC(=Nc2ccccc2)NC1=O	x	x	19*	10	x	-15	14*
COc1ccc(-n2nnnc2SCC(=O)Nc2nnn(C)n2)cc1	-4	1	11*	-7	-1	12	-2
Cc1ccccc1-n1c2nc(=O)n(C)c(=O)c-2cc2ccccc21	x	x	14*	5	x	8	1
Cc1ccc(N2CCN(C(=O)N3CCOCC3)CC2)cc1C	-3	1	12*	-16	-4	x	6
COc1ccc(NC(=O)/C=C2\SC(=O)NC2=O)cc1	4	0.7	15*	2	30	24	3
Cc1snnc1C(=O)NC(=S)Nc1ccccc1	x	x	0	3	x	0	x
